Experimental findings from ChEMBL document CHEMBL1177852, “Design and preparation of aza-analogues of benzo[c]phenanthridine framework with cytotoxic and antiplasmodial activities” (Eur J Med Chem, 2010) are described below.

SMILES strings stand for the structures.

One assay has as its system Vero. Description: Cytotoxicity against african green monkey Vero cells after 48 hrs by [3H]hypoxanthine incorporation assay. Format: cell-based. To be noted: Chlorocebus sabaeus. The method, boiled down: (§1)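 MCF7 and Vero cells cultured as for P. falciparum, but with 5% fetal calf serum in place of 5% human serum. Drugs added at various concentrations; growth measured by [3H]hypoxanthine incorporation after 48 h incubation.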

Assay [1] deals with Plasmodium falciparum. As to the kind of experiment: Antiplasmodial activity against chloroquine-resistant Plasmodium falciparum FcB1/Columbia after 48 hrs. Format: functional, organism-based. The method, boiled down:
(§2)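 P. falciparum cultured by Trager–Jensen method with modifications; cultures synchronized by 5% D-sorbitol lysis. Parasites incubated with compound at increasing dilutions for 48 h; growth read out as [3H]hypoxanthine incorporation.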

In a further assay the test system is MCF7. As to the kind of experiment: Cytotoxicity against human MCF7 cells after 48 hrs by [3H]hypoxanthine incorporation assay. The class given is functional, cell-based. The method, boiled down:
as §1

The test system of assay [2] is Plasmodium falciparum. As to the kind of experiment: Antiplasmodial activity against chloroquine-sensitive Plasmodium falciparum F32 after 48 hrs. The class given is functional, organism-based. The following applies: F32, 48 h. The procedure, abridged: as §2

Usually IC50 stands for the point on the concentration scale where inhibition reaches its midpoint. In the case of `Cn1c(=O)c2ccccc2c2ccc3ncccc3c21`, the IC50 with Vero turned out to be 3.5 µM; in the assay on Plasmodium falciparum [1], 22.3 µM; with MCF7, 12.5 µM; in the assay on Plasmodium falciparum [2] it was 17.6 µM.
With `Cn1c(=O)c2ccccc2c2c3cccnc3ccc21`, the IC50 in the assay on Vero worked out at 1.75 µM; in the assay with Plasmodium falciparum [1], 80.7 µM; in the assay on MCF7, 11.5 µM; in the assay on Plasmodium falciparum [2] it was 96.1 µM.
The matching figures for `Cn1c(=O)c2ccccc2c2cc3ncccc3cc21`: 2.85 µM, 154 µM, 0.6 µM and 123 µM.
The matching figures for `Cn1c(=O)c2ccccc2c2nc3ccccc3cc21`: 42 µM, 181 µM, 154 µM and 355 µM.
As for `Cn1c(=O)c2ccccc2c2ccc3cccnc3c21`, the IC50 in the assay on Vero stood at 3.35 µM; in the assay on Plasmodium falciparum [1], 38.2 µM; with MCF7, 16.5 µM; with Plasmodium falciparum [2], 36.3 µM.
The matching figures for `Cn1c(=O)c2ccccc2c2c3ccccc3ncc21`: 22.3 µM, 14.8 µM, 30.9 µM and 32.7 µM.
For `COc1cccc2c1C(=O)c1c(O)c3c(c(O)c1C2=O)C[C@@](O)(C(=O)CO)C[C@@H]3O[C@H]1C[C@H](N)[C@H](O)[C@H](C)O1` [DOXORUBICIN], the IC50 amounted to 7.4 µM with Vero and 0.41 µM in the assay on MCF7.
Turning to `Cn1c(=O)c2ccccc2c2ccc3cnccc3c21`, the IC50 is 2.3 µM with Vero, 54.8 µM in the assay with Plasmodium falciparum [1], 11.9 µM with MCF7 and 61 µM in the assay with Plasmodium falciparum [2].
